Legend:
COLO 205 = test: Growth inhibition of human COLO205 cells after 48 hrs by sulforhodamine B assay; assay type: functional; conditions: COLO 205, 48 h
In short: (§1)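 Run in the National Cancer Institute 60-cell-line panel screen. Viability was read by sulforhodamine B staining of total protein content, so it reflects cell number rather than metabolic activity. Values are reported as GI50.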

T47D = test: Growth inhibition of human T47D cells after 48 hrs by sulforhodamine B assay; assay type: functional
In short: (§2)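 Run within the National Cancer Institute 60-cell-line panel. Viability was read by sulforhodamine B staining of total cellular protein, as a measure of cell number rather than metabolic activity. GI50 values were taken from the panel data.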

MDA-MB-435 = test: Growth inhibition of human MDA-MB-435 cells after 48 hrs by sulforhodamine B assay; assay type: functional; conditions: MDA-MB-435, 48 h; in short: as §1
M14 = test: Growth inhibition of human M14 cells after 48 hrs by sulforhodamine B assay; assay type: functional; conditions: M14, 48 h; in short: as §1
NCI-H23 = test: Growth inhibition of human NCI-H23 cells after 48 hrs by sulforhodamine B assay; assay type: functional; conditions: NCI-H23, 48 h; in short: as §1
SNB-19 = test: Growth inhibition of human SNB19 cells after 48 hrs by sulforhodamine B assay; assay type: functional; conditions: SNB-19, 48 h; in short: as §2
CAKI-1 = test: Growth inhibition of human CAKI-1 cells after 48 hrs by sulforhodamine B assay; assay type: functional; conditions: CAKI-1, 48 h; in short: as §1
SR = test: Growth inhibition of human SR cells after 48 hrs by sulforhodamine B assay; assay type: functional; in short: as §2
SN12C = test: Growth inhibition of human SN12C cells after 48 hrs by sulforhodamine B assay; assay type: functional; in short: as §2
Hs-578T = test: Growth inhibition of human Hs578T cells after 48 hrs by sulforhodamine B assay; assay type: functional; in short: as §1
SK-MEL-28 = test: Growth inhibition of human SK-MEL-28 cells after 48 hrs by sulforhodamine B assay; assay type: functional; conditions: SK-MEL-28, 48 h; in short: as §1
SNB-75 = test: Growth inhibition of human SNB75 cells after 48 hrs by sulforhodamine B assay; assay type: functional; conditions: SNB-75, 48 h; in short: as §2
MCF7 = test: Growth inhibition of human MCF7 cells after 48 hrs by sulforhodamine B assay; assay type: functional; conditions: MCF7, 48 h; in short: as §1
NCI-H226 = test: Growth inhibition of human NCI-H226 cells after 48 hrs by sulforhodamine B assay; assay type: functional; conditions: NCI-H226, 48 h; in short: as §1
SF-295 = test: Growth inhibition of human SF295 cells after 48 hrs by sulforhodamine B assay; assay type: functional; conditions: SF-295, 48 h; in short: as §1
SF-268 = test: Growth inhibition of human SF268 cells after 48 hrs by sulforhodamine B assay; assay type: functional; conditions: SF-268, 48 h; in short: as §1
OVCAR-4 = test: Growth inhibition of human OVCAR4 cells after 48 hrs by sulforhodamine B assay; assay type: functional; conditions: OVCAR-4, 48 h; in short: as §1
SW-620 = test: Growth inhibition of human SW620 cells after 48 hrs by sulforhodamine B assay; assay type: functional; conditions: SW-620, 48 h; in short: as §2
KM12 = test: Growth inhibition of human KM12 cells after 48 hrs by sulforhodamine B assay; assay type: functional; conditions: KM12, 48 h; in short: as §1
Malme-3M = test: Growth inhibition of human MALME-3M cells after 48 hrs by sulforhodamine B assay; assay type: functional; in short: as §1
[1] = Therapeutic index, ratio of IC50 for human CD34-positive blood stem/progenitor cells to IC50 for human MA9.3 cells; conditions: CD34-positive blood stem/progenitor cells versus MA9.3 cells, read-out: Ratio IC50
In short: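 Cytotoxicity was measured in parallel on non-cancerous human CD34+ blood stem/progenitor cells (UCB) and on the MA9.3 AML line, which was made by introducing the MLL-AF9 oncogene into human CD34+ cells. The index is IC50 in CD34+ cells divided by IC50 in MA9.3, reported as mean ± error.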

RPMI-8226 = test: Growth inhibition of human RPMI8226 cells after 48 hrs by sulforhodamine B assay; assay type: functional; conditions: RPMI-8226, 48 h; in short: as §1
UO-31 = test: Growth inhibition of human UO31 cells after 48 hrs by sulforhodamine B assay; assay type: functional; conditions: UO-31, 48 h; in short: as §2
OVCAR-3 = test: Growth inhibition of human OVCAR3 cells after 48 hrs by sulforhodamine B assay; assay type: functional; conditions: OVCAR-3, 48 h; in short: as §1
MDA-MB-468 = test: Growth inhibition of human MDA-MB-468 cells after 48 hrs by sulforhodamine B assay; assay type: functional; conditions: MDA-MB-468, 48 h; in short: as §1
IGROV-1 = test: Growth inhibition of human IGROV1 cells after 48 hrs by sulforhodamine B assay; assay type: functional; conditions: IGROV-1, 48 h; in short: as §1
786-0 = test: Growth inhibition of human 786-0 cells after 48 hrs by sulforhodamine B assay; assay type: functional; conditions: 786-0, 48 h; in short: as §1
HCT-116 = test: Growth inhibition of human HCT116 cells after 48 hrs by sulforhodamine B assay; assay type: functional; conditions: HCT-116, 48 h; in short: as §1
[2] = Cytotoxicity against human CD34-positive blood stem/progenitor cells after 48 hrs by MTT assay; assay type: cell-based
In short: (§3)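 Non-transformed human CD34+ blood stem/progenitor cells from umbilical cord blood were run alongside MA9.3, an AML line made by introducing the MLL-AF9 oncogene into human CD34+ cells. IC50 was determined on each cell type. Therapeutic index is the ratio between the MA9.3 and CD34+ IC50 values.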

SF-539 = test: Growth inhibition of human SF539 cells after 48 hrs by sulforhodamine B assay; assay type: functional; conditions: SF-539, 48 h; in short: as §1
SK-OV-3 = test: Growth inhibition of human SKOV3 cells after 48 hrs by sulforhodamine B assay; assay type: functional; conditions: SK-OV-3, 48 h; in short: as §1
MDA-MB-231 = test: Growth inhibition of human MDA-MB-231 cells after 48 hrs by sulforhodamine B assay; assay type: functional; conditions: MDA-MB-231, 48 h; in short: as §1
A498 = test: Growth inhibition of human A498 cells after 48 hrs by sulforhodamine B assay; assay type: functional; conditions: A498, 48 h; in short: as §1
MOLT-4 = test: Growth inhibition of human MOLT4 cells after 48 hrs by sulforhodamine B assay; assay type: functional; conditions: MOLT-4, 48 h; in short: as §1
RXF 393 = test: Growth inhibition of human RXF393 cells after 48 hrs by sulforhodamine B assay; assay type: functional; conditions: RXF 393, 48 h; in short: as §1
SK-MEL-2 = test: Growth inhibition of human SK-MEL-2 cells after 48 hrs by sulforhodamine B assay; assay type: functional; conditions: SK-MEL-2, 48 h; in short: as §1
OVCAR-5 = test: Growth inhibition of human OVCAR5 cells after 48 hrs by sulforhodamine B assay; assay type: functional; conditions: OVCAR-5, 48 h; in short: as §1
NCI-H322M = test: Growth inhibition of human NCI-H322M cells after 48 hrs by sulforhodamine B assay; assay type: functional; in short: as §1
U-251 = test: Growth inhibition of human U251 cells after 48 hrs by sulforhodamine B assay; assay type: functional; conditions: U-251, 48 h; in short: as §2
[3] = Growth inhibition of human HCC2998 cells after 48 hrs by sulforhodamine B assay; assay type: functional; conditions: HCC 2998, 48 h; in short: as §1
SK-MEL-5 = test: Growth inhibition of human SK-MEL-5 cells after 48 hrs by sulforhodamine B assay; assay type: functional; conditions: SK-MEL-5, 48 h; in short: as §1
PC-3 = test: Growth inhibition of human PC3 cells after 48 hrs by sulforhodamine B assay; assay type: functional; conditions: PC-3, 48 h; in short: as §1
UACC-62 = test: Growth inhibition of human UACC62 cells after 48 hrs by sulforhodamine B assay; assay type: functional; conditions: UACC-62, 48 h; in short: as §2
BT-549 = test: Growth inhibition of human BT549 cells after 48 hrs by sulforhodamine B assay; assay type: functional; conditions: BT-549, 48 h; in short: as §1
LOX IMVI = test: Growth inhibition of human LOXIMVI cells after 48 hrs by sulforhodamine B assay; assay type: functional; in short: as §1
NCI-H460 = test: Growth inhibition of human NCI-H460 cells after 48 hrs by sulforhodamine B assay; assay type: functional; conditions: NCI-H460, 48 h; in short: as §1
[4] = Growth inhibition of human EKVX cells after 48 hrs by sulforhodamine B assay; assay type: functional; in short: as §1
NCI-H522 = test: Growth inhibition of human NCI-H522 cells after 48 hrs by sulforhodamine B assay; assay type: functional; conditions: NCI-H522, 48 h; in short: as §1
HCT-15 = test: Growth inhibition of human HCT15 cells after 48 hrs by sulforhodamine B assay; assay type: functional; conditions: HCT-15, 48 h; in short: as §1
HT-29 = test: Growth inhibition of human HT-29 cells after 48 hrs by sulforhodamine B assay; assay type: functional; conditions: HT-29, 48 h; in short: as §1
HOP-92 = test: Growth inhibition of human HOP92 cells after 48 hrs by sulforhodamine B assay; assay type: functional; conditions: HOP-92, 48 h; in short: as §1
HeLa = test: Cytotoxicity against human HeLa cells after 48 hrs by MTT assay; assay type: functional, cell-based
[5] = Cytotoxicity against human MA9.3 cells after 48 hrs by MTT assay; assay type: functional, cell-based; in short: as §3
ACHN = test: Growth inhibition of human ACHN cells after 48 hrs by sulforhodamine B assay; assay type: functional; in short: as §1
DU-145 = test: Growth inhibition of human DU145 cells after 48 hrs by sulforhodamine B assay; assay type: functional; conditions: DU-145, 48 h; in short: as §1
[6] = Growth inhibition of human NCI-ADR-RES cells after 48 hrs by sulforhodamine B assay; assay type: functional; in short: as §1
HOP-62 = test: Growth inhibition of human HOP62 cells after 48 hrs by sulforhodamine B assay; assay type: functional; conditions: HOP-62, 48 h; in short: as §1
UACC-257 = test: Growth inhibition of human UACC257 cells after 48 hrs by sulforhodamine B assay; assay type: functional; conditions: UACC-257, 48 h; in short: as §2

## Oc1ccc(OCCN(CCOc2ccc(O)cc2)c2ccccc2)cc1
COLO 205
  GI50: 20 µM
T47D
  GI50: 10.2 µM
MDA-MB-435
  GI50: 2.6 µM
M14
  GI50: 1.6 µM
NCI-H23
  GI50: 2.1 µM
SNB-19
  GI50: 11.2 µM
CAKI-1
  GI50: 0.4 µM
SR
  GI50: 0.5 µM
SN12C
  GI50: 4.7 µM
Hs-578T
  GI50: 14.5 µM
SK-MEL-28
  GI50: 14.8 µM
SNB-75
  GI50: 5.3 µM
MCF7
  GI50: 2.2 µM
NCI-H226
  GI50: 11.2 µM
SF-295
  GI50: 2.1 µM
SF-268
  GI50: 3.2 µM
OVCAR-4
  GI50: 10.5 µM
SW-620
  GI50: 10 µM
KM12
  GI50: 4.7 µM
Malme-3M
  GI50: 2.2 µM
[1]
  selectivity ratio: 5.3
RPMI-8226
  GI50: 3.8 µM
UO-31
  GI50: 1.5 µM
OVCAR-3
  GI50: 4.2 µM
MDA-MB-468
  GI50: 10 µM
IGROV-1
  GI50: 3.6 µM
786-0
  GI50: 3.6 µM
HCT-116
  GI50: 4.1 µM
[2]
  IC50: 16 µM
SF-539
  GI50: 2.8 µM
SK-OV-3
  GI50: 7.2 µM
MDA-MB-231
  GI50: 0.9 µM
A498
  GI50: 5.3 µM
MOLT-4
  GI50: 1.3 µM
RXF 393
  GI50: 2.6 µM
SK-MEL-2
  GI50: 11.8 µM
OVCAR-5
  GI50: 11.5 µM
NCI-H322M
  GI50: 11 µM
U-251
  GI50: 3 µM
[3]
  GI50: 4.7 µM
SK-MEL-5
  GI50: 2.6 µM
PC-3
  GI50: 6 µM
UACC-62
  GI50: 2.9 µM
BT-549
  GI50: 6.6 µM
LOX IMVI
  GI50: 2.2 µM
NCI-H460
  GI50: 2.2 µM
[4]
  GI50: 5.8 µM
NCI-H522
  GI50: 2 µM
HCT-15
  GI50: 10 µM
HT-29
  GI50: 14.5 µM
HOP-92
  GI50: 3.7 µM
HeLa
  IC50: 11 µM
[5]
  IC50: 3 µM
ACHN
  GI50: 0.4 µM
DU-145
  GI50: 3.2 µM
[6]
  GI50: 1.2 µM
HOP-62
  GI50: 8.9 µM
UACC-257
  GI50: 12.6 µM

## COc1cccc2c1C(=O)c1c(O)c3c(c(O)c1C2=O)C[C@@](O)(C(=O)CO)C[C@@H]3O[C@H]1C[C@H](N)[C@H](O)[C@H](C)O1 [DOXORUBICIN]
[2]
  IC50: 0.076 µM
[5]
  IC50: 0.086 µM

From ChEMBL document CHEMBL2380239, “Novel ROS-activated agents utilize a tethered amine to selectively target acute myeloid leukemia” (Bioorg Med Chem Lett, 2013)
